Measured values as given in ChEMBL document CHEMBL1156068, “Synthesis, pharmacological and antiviral activity of 1,3-thiazepine derivatives” (Eur J Med Chem, 2009).
Activity calls are given as the source filed them. No cut-off for these calls is given here.

How the values were obtained:
[1] = tested on: Mus musculus; assay: Acute toxicity in ip dosed Swiss albino mouse assessed as mortality within 48 hrs; format: organism-based; settings: in vivo
Procedure, shortened: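 Male Albino Swiss mice (18–30 g) received compound i.p. as a suspension in 0.5% aqueous methylcellulose, 10 mL kg-1. LD50 was calculated by the Litchfield–Wilcoxon method from mortality within 48 h.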

[2] = tested on: Mus musculus; assay: Depression of spontaneous locomotor activity in Swiss albino mouse at 0.1 times LD50, ip dose measured for 30 mins; format: functional, organism-based
Procedure, shortened: (§1)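 Spontaneous locomotion of single male Albino Swiss mice recorded in photoresistor actometers for 30 min. Compound given i.p. at 0.05 or 0.1 LD50 as 0.5% methylcellulose suspension 60 min before test. Vehicle controls. Student's t-test.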

[3] = tested on: Mus musculus; assay: Depression of spontaneous locomotor activity in Swiss albino mouse at 0.05 times LD50, ip dose measured for 30 mins; format: functional, organism-based; procedure, shortened: as §1
[4] = tested on: Mus musculus; assay: Effect on amphetamine-induced hyperactivity in Swiss albino mouse at 5 mg/kg, sc administered 30 mins before amphetamine challenge; format: functional, organism-based; design: dose 5 mg/kg
Procedure, shortened: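 Mice received compound i.p. (0.1 LD50, 0.5% methylcellulose suspension) 60 min before test. Amphetamine 5 mg kg-1 s.c. was given 30 min before test. Locomotion of single male Albino Swiss mice recorded in photoresistor actometers for 30 min. Vehicle controls. Student's t-test.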

[5] = tested on: Mus musculus; assay: Antinociceptive activity in Swiss albino mouse assessed as protection against acetic acid-induced abdominal constriction at 200 mg/kg, ip measured for 10 mins by writhing test; format: functional, organism-based; design: dose 200 mg/kg; settings: Abdomen
[6] = tested on: Mus musculus; assay: Effect on pentylenetetrazole-induced clonic seizures in Swiss albino mouse at 200 mg/kg, ip; format: functional, organism-based; design: dose 200 mg/kg
Procedure, shortened: (§2)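 Mice pretreated i.p. with compound (200 mg kg-1, 0.5% methylcellulose suspension, 60 min), then pentylenetetrazole 110 mg kg-1 s.c. Scored as number of mice with clonic seizures, tonic convulsions, and deaths. Chi-square test with Yates correction.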

[7] = tested on: Mus musculus; assay: Effect on pentylenetetrazole-induced tonic convulsion in Swiss albino mouse at 200 mg/kg, ip; format: functional, organism-based; design: dose 200 mg/kg; procedure, shortened: as §2
[8] = tested on: Mus musculus; assay: Effect on motor coordination in Swiss albino mouse at 200 mg/kg, ip by chimney test; format: ADME, organism-based; design: dose 200 mg/kg, route intraperitoneal; settings: in vivo
[9] = tested on: Mus musculus; assay: Effect on motor coordination in Swiss albino mouse at 200 mg/kg, ip by rotarod test; format: ADME, organism-based; design: dose 200 mg/kg, route intraperitoneal; settings: in vivo
[10] = organism: Mus musculus; assay: Decrease in body temperature in normothermic Swiss albino mouse within 30 to 90 mins; format: ADME, organism-based; settings: in vivo
[11] = organism: Mus musculus; assay: Decrease in body temperature in normothermic Swiss albino mouse within 60 to 120 mins; format: ADME, organism-based; settings: in vivo
[12] = tested on: Mus musculus; assay: Decrease in 5-hydroxytryptophan-induced head twitch in Swiss albino mouse at 200 mg/kg, ip measured for 6 two mins interval; format: functional, organism-based; design: dose 200 mg/kg
[13] = tested on: Human immunodeficiency virus 1; assay: Antiviral activity against wild type HIV1 3B infected in human MT4 cells assessed as protection against virus induced cytopathogenicity after 4 days by MTT assay; format: functional, organism-based; settings: Human immunodeficiency virus 1, 3B, MT4, 96 h
Procedure, shortened: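 MT-4 cells (1×10^4/well) in RPMI with serial compound dilutions were infected with HIV-1 (100 CCID50; m.o.i. 0.01). After 4 days, viability was measured by MTT. EC50 is the concentration giving 50% protection from virus-induced cytopathogenicity. Compounds were prepared as 100 mM DMSO stocks diluted in medium.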

[14] = tested on: Yellow fever virus; assay: Antiviral activity against Yellow fever virus infected in BHK-21 cells assessed as protection against virus induced cytopathogenicity after 3 to 4 days by MTT assay; format: functional, organism-based
Procedure, shortened: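 BHK cells were seeded at 5 × 10^4 per well and grown overnight to monolayers, then infected at m.o.i. 0.01 in serum-free medium. One hour later, MEM Earle's with 1% FCS (final) and serial compound dilutions were added. After 3–4 days at 37 °C, viability was read by MTT. EC50 is the concentration giving 50% protection from virus-induced cytopathogenicity.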

[15] = tested on: Bovine viral diarrhea virus 1; assay: Antiviral activity against Bovine viral diarrhea virus infected in MDBK cells assessed as protection against virus induced cytopathogenicity after 3 to 4 days by MTT assay; format: functional, organism-based
Procedure, shortened: (§3)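 Monolayers were grown overnight at 37 °C, 5% CO2: MDBK at 3×10^4 cells/well, BHK at 5×10^4 cells/well. Cells infected at m.o.i. 0.01. After 1 h, serial compound dilutions added in MEM with 1% FCS. Viability read by MTT after 3–4 days at 37 °C. EC50 is the concentration giving 50% protection from cytopathogenicity.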

[16] = tested on: Coxsackievirus B2; assay: Antiviral activity against Coxsackie virus B2 infected in african green monkey Vero76 cells after 3 days by plaque reduction assay; format: functional, organism-based; settings: Vero 76
Procedure, shortened: (§4)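 Vero 76 monolayers (2×10^5 cells/well, overnight) infected to give 50–100 PFU/well. Unadsorbed virus removed, then DMEM with 1% FCS, 0.75% methylcellulose and serial compound dilutions added. Incubated at 37 °C for 3 days (CVB-2, HSV-1) or 5 days (RSV). Fixed and stained with 50% ethanol/0.8% crystal violet in PBS; plaques counted.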

[17] = tested on: Poliovirus 1; assay: Antiviral activity against Poliovirus type 1 Sabin infected in african green monkey Vero76 cells after 2 days by plaque reduction assay; format: functional, cell-based; settings: Vero 76
[18] = tested on: Respiratory syncytial virus; assay: Antiviral activity against Respiratory syncytial virus infected in african green monkey Vero76 cells after 5 days by plaque reduction assay; format: functional, organism-based; settings: Vero 76; procedure, shortened: as §4
[19] = tested on: Vesicular stomatitis virus; assay: Antiviral activity against Vesicular stomatitis virus infected in african green monkey Vero76 cells after 2 days by plaque reduction assay; format: functional, organism-based; settings: Vero 76
[20] = tested on: Mammalian orthoreovirus 1; assay: Antiviral activity against Reo virus type-1 infected in BHK-21 cells assessed as protection against virus induced cytopathogenicity after 3 to 4 days by MTT assay; format: functional, organism-based; procedure, shortened: as §3
[21] = tested on: Human alphaherpesvirus 1; assay: Antiviral activity against HSV1 infected in african green monkey Vero76 cells after 3 days by plaque reduction assay; format: functional, organism-based; settings: Vero 76; procedure, shortened: as §4
[22] = tested on: Vaccinia virus; assay: Antiviral activity against Vaccinia virus infected in african green monkey Vero76 cells after 3 days by plaque reduction assay; format: functional, organism-based; settings: Orthopoxvirus vaccinia; Vero 76
[23] = Cytotoxicity against human MT4 cells assessed as reduction of cell viability after 96 hrs by MTT assay; format: cell-based
Procedure, shortened: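 Exponentially growing, mock-infected MT-4 cells were seeded at 1×10^5 cells mL-1 in RPMI-1640 with 10% FCS and penicillin/streptomycin, with serial compound dilutions. Incubated 96 h at 37 °C, 5% CO2, then viability read by MTT. CC50 is the concentration reducing viability by 50%.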

SMILES	Activity [1]	Activity [2]	Activity [3]	Activity [4]	Activity [5]	Activity [6]	Activity [7]	Activity [8]	Activity [9]	Activity [10]	Activity [11]	Activity [12]	Activity [14]	Activity [15]	Activity [16]	Activity [17]	Activity [18]	Activity [19]	Activity [20]	Activity [21]	further results
CC(C)C12C=CC(C)(CC1)C1C(=O)N(N3CCCCS/C3=N\c3ccc(Cl)c(Cl)c3)C(=O)C12 (centres undefined)	Active	Active	inactive	inactive	inactive	inactive	inactive	Non-toxic	Non-toxic	Toxic	Toxic	Active	inactive	inactive	inactive	inactive	inactive	inactive	inactive	inactive	EC50 [13]: > 100 µM; Activity [22]: inactive; CC50 at 96 h [23]: > 100 µM
CC1=CC2C(C(C)C)CC1C1C(=O)N(N3CCCCS/C3=N\c3ccc(C)cc3)C(=O)C21 (centres undefined)	Active	Active	inactive	inactive	inactive	inactive	inactive	Non-toxic	Non-toxic	Toxic	Toxic	inactive	inactive	inactive	inactive	inactive	inactive	inactive	inactive	inactive	Activity [22]: inactive
